Several values for one entry are separate records, joined by “and”; a condition that tells them apart may be missing. Equal values may be shown once. Read-outs that look alike come from different tables or passages of the source.

The subject of data set [1] is breast carcinoma T47D cell line. The experiment in a line: Antiproliferation, sulforhodamine B colorimetric bioassay, T47D. It is filed as cell-based. The note with it: read-out: Cytotoxicity (as of %Control) IC50, T47D, 72 h incubations, SRB, mean ± SD, n = 3-4.
For data set [2], the system named is normal periodontal ligament fibroblasts (PDL). The experiment in a line: Cytotoxicity in normal periodontal ligament fibroblasts. It is filed as cell-based. The procedure, abridged: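 Normal periodontal ligament fibroblasts exposed to test compound for 72 h. […] Selectivity index is the compound's IC50 on PDL divided by its IC50 on a given cancer cell line.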

Data set [3] has as its system breast carcinoma MCF7 cell line. The experiment in a line: Antiproliferation, sulforhodamine B colorimetric bioassay, MCF7. The note with it: read-out: Cytotoxicity (as of %Control) IC50, MCF7, 72 h incubations, SRB, mean ± SD, n = 3-4. It is filed as cell-based.
For data set [4], the system named is skin melanoma A375.s2 cell line. The experiment in a line: Antiproliferation, sulforhodamine B colorimetric bioassay, A375.s2. It is filed as cell-based. The note with it: read-out: Cytotoxicity (as of %Control) IC50, A375.s2; 72 h incubations, SRB; mean ± SD, n = 3-4.
Data set [5] in a line: DPPH radical scavenging, 96-well colorimetric assay. It is filed as biochemical. The following applies: read-out: DPPH radical scavenging IC50 value; 30 minutes incubations; mean ± SD, n = 3. Background: Loss of DPPH colour is used to gauge radical scavenging.
For data set [6], the system named is Nitric oxide synthase / NO in LPS prompted RAW264.7 macrophages. It is filed as cell-based. The note with it: mean ± SD, n = 3.

On to `N.N.[Cl][Pt][Cl]` [Cisplatin, cisplatin], for which the IC50 is 45.1 ± 7.84 µM in data set [1]; 45.2 µM and 45 µM in data set [1] (listed as cisplatin); 710 ± 130 nM in data set [2] (read-out: IC50 PDL Fibro, 72h incubations, mean ± SD, n = 3); 92.6 ± 12.5 µM in data set [3]; 92.6 µM in data set [3] (listed as cisplatin); 700 ± 100 nM in data set [4]. For the same compound, in data set [2] (72h incubations, mean ± SD, n = 3), the “IC50 PDL Fibro” value is recorded as “(0.21 ± 0.04) µg/mL”.

Consider `O=C1O[C@H]([C@@H](O)CO)C(O)=C1O` [Ascorbic acid, ascorbic acid], for which the IC50 in data set [5] came out at 3.37 µM.

Regarding `COc1ccc2c(c1)c(CC(=O)O)c(C)n2C(=O)c1ccc(Cl)cc1` [Indomethacin, indomethacin], the IC50 in data set [6] (Mus musculus, RAW264.7, 24 h, read-out: NOS- IC50 value (NO scavenging/antiinflammation), LPS prompted RAW264.7, 24h incubations, Griess assay) is 55.1 µM and 26.9 µg/mL; in data set [6] (read-out: NOS- IC50 value (NO scavenging/antiinflammation), LPS prompted RAW264.7, 24h incubations, Griess assay) it was 55.1 ± 2.25 µM.

For the origin of these results see PMC9727339 (Asian Pacific Journal of Cancer Prevention : APJCP, 2022).
